The target in test [1] is Neutrophil collagenase (Homo sapiens, UniProt P22894). Kind of test: Inhibition of human recombinant MMP8 using MCA-Pro-Leu-Gly-Leu-Dpa-Ala-Arg-NH2.AcOH as substrate preincubated for 10 mins measured by fluorescence analysis. Summed up:
(§1)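 Catalytic domains of recombinant human MMPs were assayed with fluorogenic OmniMMP substrate in 50 mM Tris-HCl pH 7.5, 150 mM NaCl, 5 mM CaCl₂, 0.05% Brij-35. Enzyme was 1–10 nM and substrate 4–10 μM, optimized per assay. Enzyme was preincubated 10 min with varying inhibitor concentrations, and IC50 was calculated from runs done at least in duplicate.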

Test [2] deals with Stromelysin-1 (Homo sapiens, UniProt P08254). Kind of test: Inhibition of human recombinant MMP3 using MCAArg-Pro-Lys-Pro-Val-Glu-Nva-Trp-Arg-Lys(DNP)-NH2 as substrate preincubated for 10 mins measured by fluorescence analysis. Summed up:
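Catalytic domain of recombinant human MMP-3 was assayed with NFF-3 fluorogenic substrate in 50 mM MES pH 6.0, 10 mM CaCl₂, 0.05% Brij-35. Enzyme was 1–10 nM and substrate 4–10 μM. Enzyme was preincubated 10 min with varying inhibitor concentrations, and IC50 came from at least duplicate runs.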

The species entered for test [3] is Rattus norvegicus. Kind of test: Chondroprotective activity in Sprague-Dawley rat cartilage assessed as inhibition of MMP13-mediated C1,C2 release at 0.5 mg/joint, ia measured on day 14 by ELISA. In kind it is functional. Summed up:
(§2)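 Male Sprague-Dawley rats (175−200 g, three per group) received one IA injection of 50 μL PBS holding 10 mg/mL suspension (sonicated, vortexed) into right knee. They were killed at 1, 7, 14 or 21 days, and tibial cartilage was collected. Cartilage was then challenged with 10 μg/mL APMA-activated human MMP-13 for 24 h at 37 °C in Tris pH 7.5. The reaction was stopped with 10 mM EDTA, and released C1,2C was measured by ELISA. Vehicle cartilage incubated with or without MMP-13 defined 100% and 0%.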

For test [4], the target named is T1, Interstitial collagenase (Homo sapiens, UniProt P03956).
T1 sequence (P03956 whole entry): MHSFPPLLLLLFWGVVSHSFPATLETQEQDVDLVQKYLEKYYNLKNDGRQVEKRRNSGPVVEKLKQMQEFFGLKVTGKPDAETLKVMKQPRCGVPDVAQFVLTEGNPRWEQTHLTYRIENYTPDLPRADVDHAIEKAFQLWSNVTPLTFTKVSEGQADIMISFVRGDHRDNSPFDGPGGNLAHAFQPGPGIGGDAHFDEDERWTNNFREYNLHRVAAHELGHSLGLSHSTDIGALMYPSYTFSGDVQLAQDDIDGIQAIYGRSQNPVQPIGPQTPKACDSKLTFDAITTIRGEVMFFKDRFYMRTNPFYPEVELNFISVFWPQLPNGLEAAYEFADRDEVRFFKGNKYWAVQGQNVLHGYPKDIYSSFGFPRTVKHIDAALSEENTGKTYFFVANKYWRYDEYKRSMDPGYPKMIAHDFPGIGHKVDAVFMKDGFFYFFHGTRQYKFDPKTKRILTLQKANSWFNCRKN
Kind of test: Inhibition of human recombinant MMP1 using MCA-Pro-Leu-Gly-Leu-Dpa-Ala-Arg-NH2.AcOH as substrate preincubated for 10 mins measured by fluorescence analysis. Summed up: as §1

For test [5], the target named is T2, Matrilysin (Homo sapiens, UniProt P09237).
T2 sequence (P09237 whole entry): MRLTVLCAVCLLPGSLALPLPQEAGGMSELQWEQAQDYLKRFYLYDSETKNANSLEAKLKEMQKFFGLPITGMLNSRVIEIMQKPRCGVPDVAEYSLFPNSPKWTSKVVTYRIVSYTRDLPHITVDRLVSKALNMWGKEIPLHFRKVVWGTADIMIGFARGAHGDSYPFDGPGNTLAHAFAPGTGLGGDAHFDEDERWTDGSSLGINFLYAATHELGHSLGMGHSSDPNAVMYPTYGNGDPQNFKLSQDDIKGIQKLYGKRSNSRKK
Nature of the test: Inhibition of human recombinant MMP7 using MCA-Pro-Leu-Gly-Leu-Dpa-Ala-Arg-NH2.AcOH as substrate preincubated for 10 mins measured by fluorescence analysis. Put shortly: as §1

Test [6] deals with Matrix metalloproteinase-9 (Homo sapiens, UniProt P14780). Nature of the test: Inhibition of human recombinant MMP9 using MCA-Pro-Leu-Gly-Leu-Dpa-Ala-Arg-NH2.AcOH as substrate preincubated for 10 mins measured by fluorescence analysis. Summed up: as §1
Test [7] has as its target Collagenase 3 (Homo sapiens, UniProt P45452). Kind of test: Inhibition of human recombinant MMP13 using MCA-Pro-Cha-Gly-Nva-His-Ala-Dpa-NH2 as substrate preincubated for 10 mins measured by fluorescence analysis. Put shortly:
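Catalytic domain of recombinant human MMP-13 was assayed with fluorogenic substrate in 50 mM Tris-HCl pH 7.5, 150 mM NaCl, 5 mM CaCl₂, 0.05% Brij-35. Enzyme was 1–10 nM and substrate 4–10 μM. It was preincubated 10 min with varying inhibitor concentrations, and IC50 came from at least duplicate runs.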

For test [8], the species on record is Rattus norvegicus. Kind of test: Chondroprotective activity in Sprague-Dawley rat cartilage assessed as inhibition of MMP13-mediated C1,C2 release at 0.5 mg/joint, ia measured on day 7 by ELISA. It is filed as functional. Summed up:
as §2

The target of test [9] is Matrix metalloproteinase-14 (Homo sapiens, UniProt P50281). Kind of test: Inhibition of human recombinant MMP14 using MCA-Pro-Leu-Gly-Leu-Dpa-Ala-Arg-NH2.AcOH as substrate preincubated for 10 mins measured by fluorescence analysis. Summed up:
as §1

Test [10] addresses 72 kDa type IV collagenase (Homo sapiens, UniProt P08253). Kind of test: Inhibition of human recombinant MMP2 using MCA-Pro-Leu-Gly-Leu-Dpa-Ala-Arg-NH2.AcOH as substrate preincubated for 10 mins measured by fluorescence analysis. Put shortly: as §1
Test [11] addresses T3, A disintegrin and metalloproteinase with thrombospondin motifs 4 (Homo sapiens, UniProt O75173).
T3 sequence (O75173 whole entry): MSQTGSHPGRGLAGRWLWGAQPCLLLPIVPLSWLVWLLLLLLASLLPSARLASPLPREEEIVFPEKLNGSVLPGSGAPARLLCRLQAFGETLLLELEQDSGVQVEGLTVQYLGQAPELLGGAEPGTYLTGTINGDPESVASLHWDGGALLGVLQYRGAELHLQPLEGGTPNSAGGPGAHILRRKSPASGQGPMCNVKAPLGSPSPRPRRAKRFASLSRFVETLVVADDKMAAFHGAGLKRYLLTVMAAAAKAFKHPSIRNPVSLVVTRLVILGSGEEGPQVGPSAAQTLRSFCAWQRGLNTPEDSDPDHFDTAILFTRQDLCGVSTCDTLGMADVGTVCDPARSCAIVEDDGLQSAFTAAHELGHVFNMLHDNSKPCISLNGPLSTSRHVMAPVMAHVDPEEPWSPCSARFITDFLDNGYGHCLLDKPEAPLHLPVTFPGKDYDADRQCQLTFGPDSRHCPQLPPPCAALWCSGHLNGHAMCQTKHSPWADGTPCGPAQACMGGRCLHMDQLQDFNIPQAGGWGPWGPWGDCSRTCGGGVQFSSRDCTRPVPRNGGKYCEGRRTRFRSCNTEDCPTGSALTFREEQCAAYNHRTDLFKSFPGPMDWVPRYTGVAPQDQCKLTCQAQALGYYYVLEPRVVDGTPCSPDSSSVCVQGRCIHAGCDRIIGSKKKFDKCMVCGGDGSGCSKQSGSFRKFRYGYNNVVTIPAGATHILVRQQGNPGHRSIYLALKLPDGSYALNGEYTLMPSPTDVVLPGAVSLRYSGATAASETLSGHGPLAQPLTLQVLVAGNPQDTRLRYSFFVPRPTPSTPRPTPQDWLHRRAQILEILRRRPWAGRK
Kind of test: Inhibition of human recombinant aggrecanase 1 using aggrecan-IGD as substrate measured after 15 mins by ELISA. Summed up:
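Aggrecanase-1 was run in 50 mM Tris-HCl pH 7.5, 150 mM NaCl, 5 mM CaCl₂, 0.05% Brij-35, with 100 nM recombinant human aggrecan interglobular domain as substrate, for 15 min at 37 °C. The reaction was stopped with EDTA, and ARGSVIL neoepitopes were quantified by ELISA.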

For test [12], the target named is Macrophage metalloelastase (Homo sapiens, UniProt P39900). Kind of test: Inhibition of human recombinant MMP12 using MCA-Pro-Leu-Gly-Leu-Dpa-Ala-Arg-NH2.AcOH as substrate preincubated for 10 mins measured by fluorescence analysis. Summed up: as §1
The test system of test [13] is Cartilage tissue. Kind of test: Inhibition of collagen degradation in bovine articular cartilage assessed as inhibition of interlukein-1alpha/oncostatin M-induced C1,C2 release measured after 11 days by ELISA. In kind it is functional, tissue-based. To be noted: Bos taurus, 264 h. Put shortly: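 Freshly isolated bovine articular cartilage pieces (~3 mm²) were stimulated with 5 ng/mL IL-1α plus 50 ng/mL OSM, with or without compound, for 11 days. Medium was refreshed twice weekly. Collagen degradation products in the conditioned medium were quantified by C1,2C ELISA.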

In test [14] the target is Disintegrin and metalloproteinase domain-containing protein 17 (Homo sapiens, UniProt P78536). Kind of test: Inhibition of human recombinant TACE using MCA-Pro-Leu-Ala-Gln-Ala-Val-Dpa-Arg-Ser-Ser-Ser-Arg-NH2 as substrate preincubated for 10 mins measured by fluorescence analysis. Put shortly:
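Recombinant human TACE was assayed with its fluorogenic peptide substrate in 25 mM Tris-HCl pH 9, 1.25 μM Zn(OAc)₂, 0.005% Brij-35. Enzyme was 1–10 nM and substrate 4–10 μM. Enzyme was preincubated 10 min with varying inhibitor concentrations, and IC50 came from at least duplicate runs.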

The species named for test [15] is Rattus norvegicus. Nature of the test: Chondroprotective activity in Sprague-Dawley rat cartilage assessed as inhibition of MMP13-mediated C1,C2 release at 0.5 mg/joint, ia measured after 24 hrs by ELISA. It is filed as functional. Summed up: as §2

Macrophage metalloelastase, sequence (P39900 whole entry): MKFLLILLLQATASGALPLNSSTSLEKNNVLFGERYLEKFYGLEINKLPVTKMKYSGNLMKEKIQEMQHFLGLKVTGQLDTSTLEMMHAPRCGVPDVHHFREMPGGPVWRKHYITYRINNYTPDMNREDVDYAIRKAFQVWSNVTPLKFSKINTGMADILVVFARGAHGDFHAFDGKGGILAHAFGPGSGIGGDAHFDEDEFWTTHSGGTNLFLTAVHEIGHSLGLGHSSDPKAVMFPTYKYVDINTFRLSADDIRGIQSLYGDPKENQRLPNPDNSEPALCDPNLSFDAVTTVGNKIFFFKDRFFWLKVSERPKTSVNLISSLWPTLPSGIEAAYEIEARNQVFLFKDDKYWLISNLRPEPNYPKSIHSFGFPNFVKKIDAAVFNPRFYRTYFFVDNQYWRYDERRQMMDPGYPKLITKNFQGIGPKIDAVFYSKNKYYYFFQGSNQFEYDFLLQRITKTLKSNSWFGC
Neutrophil collagenase, sequence (P22894 whole entry, the tested form may be a part): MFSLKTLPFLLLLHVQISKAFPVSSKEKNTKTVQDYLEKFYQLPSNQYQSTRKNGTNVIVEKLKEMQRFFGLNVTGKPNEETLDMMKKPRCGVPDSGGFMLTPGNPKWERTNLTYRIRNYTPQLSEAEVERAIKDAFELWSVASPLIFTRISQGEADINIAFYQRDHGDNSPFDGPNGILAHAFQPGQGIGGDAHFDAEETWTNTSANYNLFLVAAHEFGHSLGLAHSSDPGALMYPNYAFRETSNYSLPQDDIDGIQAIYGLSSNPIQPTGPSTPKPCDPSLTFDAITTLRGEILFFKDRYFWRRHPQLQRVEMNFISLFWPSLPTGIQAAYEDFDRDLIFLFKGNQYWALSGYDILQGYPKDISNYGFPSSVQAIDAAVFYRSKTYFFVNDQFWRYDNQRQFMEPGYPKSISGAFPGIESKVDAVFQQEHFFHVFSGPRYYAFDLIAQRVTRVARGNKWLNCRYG
Matrix metalloproteinase-9, sequence (P14780 whole entry): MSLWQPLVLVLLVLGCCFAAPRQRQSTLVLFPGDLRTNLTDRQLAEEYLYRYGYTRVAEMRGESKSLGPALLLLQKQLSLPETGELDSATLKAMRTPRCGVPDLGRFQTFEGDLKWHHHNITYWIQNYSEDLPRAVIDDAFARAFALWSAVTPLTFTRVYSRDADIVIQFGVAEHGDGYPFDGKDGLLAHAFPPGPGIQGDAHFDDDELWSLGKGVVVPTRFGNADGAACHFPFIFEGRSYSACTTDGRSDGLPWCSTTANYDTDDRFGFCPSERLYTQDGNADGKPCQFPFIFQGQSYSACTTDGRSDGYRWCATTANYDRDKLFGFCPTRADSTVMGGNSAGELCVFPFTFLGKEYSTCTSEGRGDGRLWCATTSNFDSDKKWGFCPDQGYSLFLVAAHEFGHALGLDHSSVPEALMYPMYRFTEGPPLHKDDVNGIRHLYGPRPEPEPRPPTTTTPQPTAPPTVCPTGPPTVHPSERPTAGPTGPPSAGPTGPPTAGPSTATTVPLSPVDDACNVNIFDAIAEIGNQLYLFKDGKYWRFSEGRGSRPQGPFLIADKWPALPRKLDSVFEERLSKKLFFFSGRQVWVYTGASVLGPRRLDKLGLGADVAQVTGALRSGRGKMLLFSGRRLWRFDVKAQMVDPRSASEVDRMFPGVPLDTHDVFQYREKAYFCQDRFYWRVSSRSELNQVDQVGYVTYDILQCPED
72 kDa type IV collagenase, sequence (P08253 whole entry): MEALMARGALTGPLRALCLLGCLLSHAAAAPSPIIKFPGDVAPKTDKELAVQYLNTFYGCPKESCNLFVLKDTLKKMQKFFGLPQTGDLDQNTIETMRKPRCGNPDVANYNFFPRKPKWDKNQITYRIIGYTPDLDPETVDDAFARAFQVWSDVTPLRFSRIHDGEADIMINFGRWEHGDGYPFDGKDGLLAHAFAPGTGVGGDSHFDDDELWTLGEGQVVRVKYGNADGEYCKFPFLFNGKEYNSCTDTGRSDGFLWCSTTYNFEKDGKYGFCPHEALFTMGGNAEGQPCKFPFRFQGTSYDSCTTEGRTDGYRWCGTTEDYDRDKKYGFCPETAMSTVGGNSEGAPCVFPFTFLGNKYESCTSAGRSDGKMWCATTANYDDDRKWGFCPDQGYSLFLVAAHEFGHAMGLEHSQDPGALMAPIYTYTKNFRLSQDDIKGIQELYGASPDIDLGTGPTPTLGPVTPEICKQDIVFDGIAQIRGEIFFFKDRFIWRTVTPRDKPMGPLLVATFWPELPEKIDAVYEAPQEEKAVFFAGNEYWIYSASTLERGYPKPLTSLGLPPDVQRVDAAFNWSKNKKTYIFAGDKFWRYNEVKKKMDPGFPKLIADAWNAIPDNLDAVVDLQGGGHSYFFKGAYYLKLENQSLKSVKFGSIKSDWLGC
Stromelysin-1, sequence (P08254 whole entry, the tested form may be a part): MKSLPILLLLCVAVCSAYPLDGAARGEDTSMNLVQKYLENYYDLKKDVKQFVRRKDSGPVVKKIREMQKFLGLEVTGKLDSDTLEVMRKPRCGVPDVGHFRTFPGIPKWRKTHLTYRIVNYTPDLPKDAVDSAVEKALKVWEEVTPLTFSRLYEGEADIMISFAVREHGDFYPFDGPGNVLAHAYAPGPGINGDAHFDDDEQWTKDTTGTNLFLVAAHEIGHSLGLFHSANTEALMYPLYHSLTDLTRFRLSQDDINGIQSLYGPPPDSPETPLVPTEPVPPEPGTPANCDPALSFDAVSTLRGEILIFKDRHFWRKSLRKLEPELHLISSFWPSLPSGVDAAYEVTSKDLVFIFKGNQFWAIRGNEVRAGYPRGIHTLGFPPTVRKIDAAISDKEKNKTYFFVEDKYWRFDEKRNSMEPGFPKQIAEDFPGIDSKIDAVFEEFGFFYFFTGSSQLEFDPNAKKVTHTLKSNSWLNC
Disintegrin and metalloproteinase domain-containing protein 17, sequence (P78536 whole entry, the tested form may be a part): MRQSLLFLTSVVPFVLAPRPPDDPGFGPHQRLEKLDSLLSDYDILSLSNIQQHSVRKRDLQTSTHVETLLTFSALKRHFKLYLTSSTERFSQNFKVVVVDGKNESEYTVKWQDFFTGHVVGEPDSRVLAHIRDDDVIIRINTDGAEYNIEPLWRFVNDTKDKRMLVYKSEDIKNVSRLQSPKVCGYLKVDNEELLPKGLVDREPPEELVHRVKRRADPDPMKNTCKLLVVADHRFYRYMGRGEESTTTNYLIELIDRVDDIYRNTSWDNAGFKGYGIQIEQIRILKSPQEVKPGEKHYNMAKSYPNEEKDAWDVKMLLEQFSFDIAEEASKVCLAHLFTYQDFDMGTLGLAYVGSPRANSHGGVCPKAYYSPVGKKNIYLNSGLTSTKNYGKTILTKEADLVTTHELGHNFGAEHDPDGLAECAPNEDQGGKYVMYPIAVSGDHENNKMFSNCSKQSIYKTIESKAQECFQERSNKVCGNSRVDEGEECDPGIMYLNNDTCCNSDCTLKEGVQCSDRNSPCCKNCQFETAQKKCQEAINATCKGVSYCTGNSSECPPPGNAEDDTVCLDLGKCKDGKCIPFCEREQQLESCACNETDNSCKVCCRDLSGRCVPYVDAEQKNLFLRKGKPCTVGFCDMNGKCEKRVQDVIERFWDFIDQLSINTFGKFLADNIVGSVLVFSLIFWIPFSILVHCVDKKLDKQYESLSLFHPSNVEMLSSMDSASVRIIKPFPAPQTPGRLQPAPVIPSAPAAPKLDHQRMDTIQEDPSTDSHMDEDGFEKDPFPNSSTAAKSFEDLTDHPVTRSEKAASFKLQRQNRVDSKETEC

In the case of `Cc1c(C(=O)O)ccc2c1CC[C@@H]2NC(=O)c1cc(C(=O)NCc2ccc(F)c(C(F)(F)F)c2)nc2c(F)cnn12`, the IC50 is > 20 µM in test [1]; 15 µM in [2]; > 20 µM in [4]; > 20 µM in test [5]; > 20 µM in [6]; 0.0013 µM in test [7]. In addition, the IC50 in test [9] is > 20 µM; in [10], > 20 µM; in test [11], 7 µM; in test [12], > 20 µM; in test [13] it was 0.005 µM; in test [14], > 20 µM. Moreover, the “inhibition (INH)” value in test [3] was 0%; in [8], 60%; in [15], 95%.

The record behind these values is ChEMBL document CHEMBL2046313, “Discovery and evaluation of a non-Zn chelating, selective matrix metalloproteinase 13 (MMP-13) inhibitor for potential intra-articular treatment of osteoarthritis” (J Med Chem, 2012).
